How the values were obtained:
[1] = system: A498; assay: In vitro antitumor activity against renal A498 tumor cell lines; format: functional, cell-based, Homo sapiens; conditions: a498
[2] = system: CCRF-CEM; assay: In vitro antitumor activity against leukemia CCRF-CEM tumor cell lines; format: functional, cell-based, Homo sapiens; conditions: ccrf-cem
[3] = system: COLO 205; assay: In vitro antitumor activity against colon COLO 205 tumor cell lines; format: functional, cell-based, Homo sapiens; conditions: colo 205
[4] = system: HCT-15; assay: In vitro antitumor activity against colon HCT-15 tumor cell lines; format: functional, cell-based, Homo sapiens; conditions: hct-15
[5] = system: HCT-116; assay: In vitro antitumor activity against colon HCT116 tumor cell lines; format: functional, cell-based, Homo sapiens; conditions: hct-116
[6] = species: Homo sapiens; assay: Concentration giving 500 zone units against H116 colon tumor cell lines; format: functional
How it was run: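 Disk diffusion soft agar colony formation assay on human H116 colon tumor cells. Each sample was applied to a disk as 15 µL, and activity was read as zone units. The value is the sample concentration that gave 500 zone units.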

[7] = system: MDA-MB-435; assay: In vitro antitumor activity against breast MDA-MB-435 tumor cell lines; format: functional, cell-based, Homo sapiens; conditions: mda-mb-435
[8] = system: M14; assay: In vitro antitumor activity against melanoma M14 tumor cell lines; format: functional, cell-based, Homo sapiens; conditions: m14
[9] = system: MOLT-4; assay: In vitro antitumor activity against leukemia MOLT-4 tumor cell lines; format: functional, cell-based, Homo sapiens; conditions: molt-4
[10] = system: MCF7; assay: In vitro antitumor activity against breast MCF-7 tumor cell lines; format: functional, cell-based, Homo sapiens; conditions: mcf7
[11] = system: NCI-H522; assay: In vitro antitumor activity against NSCL NCI-H522 tumor cell lines; format: functional, cell-based, Homo sapiens; conditions: nci-h522
[12] = system: NCI-H226; assay: In vitro antitumor activity against NSCL NCI-H226 tumor cell lines; format: functional, cell-based, Homo sapiens; conditions: nci-h226
[13] = system: RXF 393; assay: In vitro antitumor activity against renal RXF 393 tumor cell lines; format: functional, cell-based, Homo sapiens; conditions: rxf 393
[14] = system: SK-MEL-2; assay: In vitro antitumor activity against melanoma SK-MEL-2 tumor cell lines; format: functional, cell-based, Homo sapiens; conditions: sk-mel-2
[15] = system: UACC-62; assay: In vitro antitumor activity against melanoma UACC-62 tumor cell lines; format: functional, cell-based, Homo sapiens; conditions: uacc-62
[16] = system: HL-60; assay: In vitro antitumor activity against leukemia HL-60(TB) tumor cell lines; format: functional, cell-based, Homo sapiens; conditions: hl-60
[17] = system: 786-0; assay: In vitro antitumor activity against renal 786-0 tumor cell lines; format: functional, cell-based, Homo sapiens
[18] = system: A549; assay: In vitro antitumor activity against NSCL A549/ATCC tumor cell lines; format: functional, cell-based, Homo sapiens; conditions: a549
[19] = system: MDA-N; assay: In vitro antitumor activity against breast MDA-N tumor cell lines; format: functional, cell-based, Homo sapiens; conditions: mda-n
[20] = system: MC-38; assay: Selectivity was evaluated against Murine tumor ZC38 colon adenocarcinoma cell lines- ZL1210 lymphocytic leukemia cell lines at a concentration of 0.24 ug/mL; format: functional, cell-based; conditions: Mus musculus
How it was run: (§1)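 Disk diffusion soft agar colony formation assay; sample applied to disk (15 μL); cytotoxicity read as zone units. Differential = zone difference between a solid tumor line (murine Colon38; human colon H116, lung H125) and leukemia (murine L1210, human CEM) or normal bone marrow CFU-GM (murine/human). Solid tumor selective if differential exceeds 250 units.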

[21] = system: MC-38; assay: Selectivity was evaluated against murine tumor ZC38 colon adenocarcinoma cell lines- ZCFU-GM normal bone marrow cell lines at a concentration of 0.24 ug/mL; format: functional, cell-based; conditions: Mus musculus; how it was run: as §1
[22] = system: NCI-H125; assay: Selectivity was evaluated against human ZH125 lung non small cell carcinoma cell lines-CEM lymphocytic leukemia cell lines at a concentration of 0.24 ug/mL; format: functional, cell-based; how it was run: as §1
[23] = system: colon; assay: Selectivity was evaluated against human ZH116 colon cell lines-CEM lymphocytic leukemia cell lines at a concentration of 0.24 ug/mL; format: functional, cell-based; how it was run: as §1
[24] = species: Homo sapiens; assay: Activity relative to compound 3 (set to 1.0) was evaluated against H116 colon tumor cell lines; format: functional
How it was run: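 Disk diffusion soft agar colony formation assay on human H116 colon tumor cells, with 15 µL of sample applied to a disk and zone units read. Relative activity = (dilution required for 500 zone units × 100)/(mg/mL), normalised to a reference compound set at 1.0.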

[25] = system: L1210; assay: Selectivity was evaluated murine tumor against ZL1210 lymphocytic leukemia cell lines- ZCFU-GM normal bone marrow cell lines at a concentration of 0.24 ug/mL; format: functional, cell-based; conditions: Mus musculus; how it was run: as §1

Row | Compound | IC50 [1] [nM] | IC50 [2] [nM] | IC50 [3] [nM] | IC50 [4] [nM] | IC50 [5] [nM] | Concentration [6] [µg/mL] | IC50 [7] [nM] | IC50 [8] [nM] | IC50 [9] [nM] | IC50 [10] [nM] | IC50 [11] [nM] | IC50 [12] [nM] | IC50 [13] [nM] | IC50 [14] [nM] | IC50 [15] [nM] | IC50 [16] [nM] | IC50 [17] [nM] | IC50 [18] [nM] | IC50 [19] [nM] | further results
1 | CC1=C[C@H]2O[C@@H]3[C@H](O)[C@H]4OC(=O)/C=C\C=C\[C@H]([C@@H](C)O)OCC/C(C)=C/C(=O)OC[C@@]2(CC1)[C@]4(C)[C@]31CO1 | 9 | > 10000 | > 10000 | > 10000 | < 1 | 0.14 | 4 | < 1 | > 10000 | > 10000 | > 10000 | 7 | 57 | > 10000 | 9 | 10 | 59 | – | – | –
2 | CC1=C[C@H]2O[C@@H]3C[C@H]4OC(=O)/C=C\C=C\[C@H]([C@H](C)O)OCC/C(C)=C/C(=O)OC[C@@]2(CC1)[C@]4(C)[C@]31CO1 | – | – | – | – | – | 8.6 | – | – | – | – | – | – | – | – | – | – | – | – | – | –
3 | CC(=O)OC(C)[C@@H](O)/C=C/C=C\C(=O)O[C@@H]1CC2O[C@@H]3C=C(C)CC[C@]3(COC(=O)/C=C(\C)CCO)[C@]1(C)[C@]21CO1 (stereo partly drawn) [13`-ACETYLTRICHOVERRIN B] | 2380 | > 10000 | 612 | > 10000 | > 10000 | 31 | 2260 | 9000 | > 10000 | > 10000 | 1210 | 4870 | > 10000 | > 10000 | 9560 | > 10000 | > 10000 | 9770 | 5080 | –
4 | CC1=C[C@H]2O[C@@H]3C[C@H]4OC(=O)/C=C\C=C\[C@H]([C@H](C)O)OCC[C@@H](C)[C@H](O)C(=O)OC[C@@]2(CC1)[C@]4(C)[C@]31CO1 [(6'R,13'S) ISORORIDIN A] | 6 | > 10000 | 8 | > 10000 | > 10000 | 0.9 | 31 | 10 | > 10000 | > 10000 | 95 | – | 10 | > 10000 | 2 | > 10000 | > 10000 | > 10000 | 8 | –
5 | CC(=O)OC[C@]12CCC(C)=C[C@H]1O[C@@H]1[C@H](O)[C@@H](OC(C)=O)[C@@]2(C)[C@]12CO2 [ANGUIDIN] | < 1 | < 1 | < 1 | < 1 | < 1 | 0.24 | < 1 | < 1 | < 1 | < 1 | < 1 | < 1 | < 1 | < 1 | < 1 | < 1 | < 1 | < 1 | < 1 | Selectivity [20]: -150 zone unit; Selectivity [21]: 0 zone unit; Selectivity [22]: 0 zone unit; Selectivity [23]: -100 zone unit; Relative activity [24]: 423; Selectivity [25]: 150 zone unit
6 | CC1=C[C@H]2O[C@@H]3C[C@H]4OC(=O)/C=C\C=C\[C@H]([C@@H](C)O)OCC[C@@H](C)[C@H](O)C(=O)OC[C@@]2(CC1)[C@]4(C)[C@]31CO1 [RORIDIN A] | 316 | > 10000 | 3 | > 10000 | > 10000 | 0.78 | 6 | < 1 | > 10000 | > 10000 | < 1 | 3 | 2 | 3 | 5 | > 10000 | 40 | > 10000 | 3 | –
7 | CC1=C[C@H]2O[C@@H]3[C@H](O)[C@H]4OC(=O)/C=C\C=C\[C@H]([C@H](C)O)OCC/C(C)=C/C(=O)OC[C@@]2(CC1)[C@]4(C)[C@]31CO1 [RORIDIN L] | 19 | > 10000 | 13 | > 10000 | > 10000 | 1.3 | 20 | 24 | > 10000 | > 10000 | 21 | 91 | > 10000 | 24 | 18 | > 10000 | – | > 10000 | 21 | –
8 | CC1=C[C@H]2O[C@@H]3[C@H](O)[C@H]4OC(=O)/C=C\C=C\[C@@H]5O[C@H](C/C(C)=C/C(=O)OC[C@@]2(CC1)[C@]4(C)[C@]31CO1)O[C@H]5C [RORIDIN M] | 583 | > 10000 | – | 483 | 75 | 41 | 137 | 75 | > 10000 | > 10000 | 26 | 157 | 2180 | 260 | 409 | > 10000 | > 10000 | > 10000 | 83 | –
9 | CC1=C[C@H]2OC3C[C@@H](OC(=O)/C=C\C=C\[C@H](O)[C@H](C)O)[C@](C)([C@@]2(COC(=O)/C=C(\C)CCO)CC1)[C@]31CO1 [TRICHOVERRIN A] | 6960 | > 10000 | 1310 | > 10000 | > 10000 | 163 | 2700 | 7870 | > 10000 | > 10000 | 936 | 8410 | > 10000 | 7540 | > 10000 | > 10000 | > 10000 | 5440 | 7780 | –
10 | CC1=C[C@H]2OC3C[C@@H](OC(=O)/C=C\C=C\[C@H](O)[C@@H](C)O)[C@](C)([C@@]2(COC(=O)/C=C(\C)CCO)CC1)[C@]31CO1 [TRICHOVERRIN B] | 8160 | > 10000 | 4020 | > 10000 | > 10000 | 175 | 5490 | 7100 | > 10000 | > 10000 | 904 | 6930 | > 10000 | 8910 | > 10000 | > 10000 | > 10000 | 6210 | > 10000 | –
11 | CC1=C[C@H]2O[C@@H]3C[C@H]4OC(=O)/C=C\C=C\C(=O)OCC[C@@H](C)[C@H](O)C(=O)OC[C@@]2(CC1)[C@]4(C)[C@]31CO1 [VERRUCARIN A] | 3 | > 10000 | < 1 | 8100 | > 10000 | 0.78 | 4 | < 1 | > 10000 | 1200 | < 1 | 4 | > 10000 | 8 | 5 | > 10000 | – | > 10000 | 82 | –
12 | CC1=C[C@H]2O[C@@H]3[C@H](O)[C@H]4OC(=O)/C=C\C=C\C(=O)OCC/C(C)=C/C(=O)OC[C@@]2(CC1)[C@]4(C)[C@]31CO1 [VERRUCARRIN M] | 53 | > 10000 | 7 | 73 | – | 30 | 14 | 8 | > 10000 | > 10000 | < 1 | 33 | 84 | 37 | 57 | > 10000 | > 10000 | – | 14 | –

— ChEMBL document CHEMBL1145117, “Structures and cytotoxic properties of trichoverroids and their macrolide analogues produced by saltwater culture of Myrothecium verrucaria” (J Med Chem, 2003)
